From ChEMBL document CHEMBL1129431, “Derivatives of (R)- and (S)-5-fluoro-8-hydroxy-2-(dipropylamino)tetralin: synthesis and interactions with 5-HT1A receptors” (J Med Chem, 1996)
“And” between values parts separate entries of the source, which are not always exact repeats. Equal values may be shown once.

Assays:
[1] = target: T1, 5-hydroxytryptamine receptor 1A (Rattus norvegicus) (UniProt P19327); assay: Effect on 5-hydroxytryptamine 1A receptor mediated inhibition of VIP-stimulated cAMP production at dose of 1 uM; type: functional; conditions: values are per cent of control
T1 sequence (whole entry): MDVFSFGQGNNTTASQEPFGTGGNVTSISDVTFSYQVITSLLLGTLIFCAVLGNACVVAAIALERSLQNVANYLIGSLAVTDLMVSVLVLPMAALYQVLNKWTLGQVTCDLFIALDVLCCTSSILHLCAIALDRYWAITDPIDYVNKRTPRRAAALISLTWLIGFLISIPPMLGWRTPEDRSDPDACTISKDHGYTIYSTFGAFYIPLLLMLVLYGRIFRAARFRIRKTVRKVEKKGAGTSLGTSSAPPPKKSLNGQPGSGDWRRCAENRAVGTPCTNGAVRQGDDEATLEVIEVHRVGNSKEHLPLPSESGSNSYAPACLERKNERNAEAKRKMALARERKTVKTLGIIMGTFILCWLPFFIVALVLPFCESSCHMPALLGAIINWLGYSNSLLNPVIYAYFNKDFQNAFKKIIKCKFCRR
Method in brief: (§1)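 GH4ZD10 cells expressing rat 5-HT1A receptors were detached with EBSS plus 1 mM EDTA and resuspended to ~1×10^7 cells/mL in Ham's F10 with 0.01% ascorbic acid and 0.1 mM IBMX. After 1 h preincubation at 37 °C they were diluted to 0.8-1.5×10^6 cells/mL, then incubated 20 min at 37 °C with VIP (39 nM final) plus compound, alone or with 5-HT, in duplicate. The reaction was stopped by boiling. cAMP was measured in triplicate by protein-binding assay and expressed as % of the VIP-stimulated response.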

[2] = target: T1, 5-hydroxytryptamine receptor 1A (Rattus norvegicus); assay: Effect on 5-hydroxytryptamine 1A receptor mediated inhibition of VIP-stimulated cAMP production at dose of 0.1 uM + 1 uM 5-HT.; type: functional; conditions: values are per cent of control; method in brief: as §1
[3] = target: T1, 5-hydroxytryptamine receptor 1A (Rattus norvegicus); assay: Effect on 5-hydroxytryptamine 1A receptor mediated inhibition of VIP-stimulated cAMP production at dose of 0.05 uM; type: functional; conditions: values are per cent of control
Method in brief: (§2)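 GH4ZD10 cells expressing rat 5-HT1A receptors, detached with EDTA-supplemented Ca/Mg-free EBSS and resuspended in Ham's F10 with 0.01% ascorbic acid and 0.1 mM IBMX. Preincubated 1 h at 37 °C, then 0.8-1.5×10^6 cells/mL incubated 20 min at 37 °C with VIP (39 nM final) plus compounds. Duplicate samples stopped by boiling. cAMP measured in triplicate by protein-binding assay. Results are given as % of the VIP-stimulated response.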

[4] = target: T1, 5-hydroxytryptamine receptor 1A (Rattus norvegicus); assay: (§3) Effect on 5-hydroxytryptamine 1A receptor mediated inhibition of VIP-stimulated cAMP production at dose of 1 uM+ 50 uM 5-HT.; type: functional; conditions: values are per cent of control; method in brief: as §2
[5] = target: T2, 5-hydroxytryptamine receptor 1A (Rattus norvegicus, UniProt P19327); assay: Binding affinity against rat hippocampal 5-hydroxytryptamine 1A (5-HT1A) receptor determined using [3H]8-OH-DPAT as radioligand; type: tissue-based, Hippocampus
T2 sequence (P19327 whole entry): T1 sequence (whole entry)

[6] = target: T1, 5-hydroxytryptamine receptor 1A (Rattus norvegicus); assay: Effect on 5-hydroxytryptamine 1A receptor mediated inhibition of VIP-stimulated cAMP production at dose of 50 uM; type: functional; conditions: values are per cent of control; method in brief: as §2
[7] = target: T1, 5-hydroxytryptamine receptor 1A (Rattus norvegicus); assay: (§4) Effect on 5-hydroxytryptamine 1A receptor mediated inhibition of VIP-stimulated cAMP production at dose of 0.1 uM + 10 uM 5-HT.; type: functional; conditions: values are per cent of control; method in brief: as §1
[8] = target: T1, 5-hydroxytryptamine receptor 1A (Rattus norvegicus); assay: Effect against 5-hydroxytryptamine 1A receptor mediated inhibition of VIP-stimulated cAMP production at 0.1 uM dose; type: functional; conditions: values are per cent of control; method in brief: as §1
[9] = target: T1, 5-hydroxytryptamine receptor 1A (Rattus norvegicus); assay: Effect on 5-hydroxytryptamine 1A receptor mediated inhibition of VIP-stimulated cAMP production at dose of 10 uM; type: functional; conditions: values are per cent of control; method in brief: as §1
[10] = target: T1, 5-hydroxytryptamine receptor 1A (Rattus norvegicus); assay: Effect on 5-hydroxytryptamine 1A receptor mediated inhibition of VIP-stimulated cAMP production at dose of 30 uM; type: functional; conditions: values are per cent of control; method in brief: as §1
[11] = target: T1, 5-hydroxytryptamine receptor 1A (Rattus norvegicus); assay: as §4; type: functional; conditions: values are per cent of control; method in brief: as §2; remark: listed apart in the source
[12] = target: T1, 5-hydroxytryptamine receptor 1A (Rattus norvegicus); assay: Effect on 5-hydroxytryptamine 1A receptor mediated inhibition of VIP-stimulated cAMP production at dose of 0+ 1 uM 5-HT.; type: functional; conditions: values are per cent of control; method in brief: as §2
[13] = target: T1, 5-hydroxytryptamine receptor 1A (Rattus norvegicus); assay: Effect on 5-hydroxytryptamine 1A receptor mediated inhibition of VIP-stimulated cAMP production at dose of 0.1 uM + 0.1 uM 5-HT.; type: functional; conditions: values are per cent of control; method in brief: as §2
[14] = target: T1, 5-hydroxytryptamine receptor 1A (Rattus norvegicus); assay: Effect on 5-hydroxytryptamine 1A receptor mediated inhibition of VIP-stimulated cAMP production at dose of 1 uM+ 1 uM 5-HT.; type: functional; conditions: values are per cent of control; method in brief: as §2
[15] = target: T1, 5-hydroxytryptamine receptor 1A (Rattus norvegicus); assay: Effect on 5-hydroxytryptamine 1A receptor mediated inhibition of VIP-stimulated cAMP production at dose of 0.01 uM+ 1 uM 5-HT.; type: functional; conditions: values are per cent of control; method in brief: as §1
[16] = target: T1, 5-hydroxytryptamine receptor 1A (Rattus norvegicus); assay: Effect on 5-hydroxytryptamine 1A receptor-mediated inhibition of VIP-stimulated cAMP production at dose of 1 uM+ 10 uM 5-HT.; type: functional; conditions: values are per cent of control; method in brief: as §1
[17] = target: T1, 5-hydroxytryptamine receptor 1A (Rattus norvegicus); assay: as §3; type: functional; conditions: values are per cent of control; method in brief: as §1; remark: listed apart in the source
[18] = target: T1, 5-hydroxytryptamine receptor 1A (Rattus norvegicus); assay: Effect on 5-hydroxytryptamine 1A receptor mediated inhibition of VIP-stimulated cAMP production at dose of 1 uM+ 10 uM 5-HT.; type: functional; conditions: values are per cent of control; method in brief: as §1
[19] = target: T1, 5-hydroxytryptamine receptor 1A (Rattus norvegicus); conditions: 1 uM
[20] = target: T1, 5-hydroxytryptamine receptor 1A (Rattus norvegicus); conditions: 0.1 uM

SMILES | response, % of control [1] [%] | response, % of control [2] [%] | Ki [5] [nM] | response, % of control [8] | response, % of control [9] [%] | also measured
CCCN(CCCCN1C(=O)CC2(CCCC2)CC1=O)[C@@H]1CCc2c(F)ccc(C(C)=O)c2C1 | 59 | 61 | < 0.3 |  |  | response, % of control [3]: 50%; response, % of control [4]: 55%; response, % of control [6]: 48%
CCCN(CCC)[C@@H]1CCc2c(F)ccc(-c3ccco3)c2C1 | 97 | 60 |  | 106% and 98% | 84 | response, % of control [7]: 61%; response, % of control [10]: 79%
CCCN(CCC)[C@H]1CCc2c(F)ccc(-c3cccs3)c2C1 [listing 1 of 2 here] |  |  | 32.7 |  |  | 
CCCN(CCC)[C@H]1CCc2cccc(-c3cccs3)c2C1 |  |  | 5.5 |  |  | 
CCCN(CCC)[C@@H]1CCc2c(F)ccc(OS(=O)(=O)C(F)(F)F)c2C1 [listing 1 of 2 here] |  |  | 18.5 |  |  | 
CCCN(CCC)[C@H]1CCc2c(F)ccc(C(C)=O)c2C1 [listing 1 of 2 here] | 98 | 57 |  | 90% | 97 | 
CCCN(CCC)[C@H]1CCc2c(F)cccc2C1 [listing 1 of 2 here] |  |  | 250 |  |  | 
CCCN(CCCCN1C(=O)CC2(CCCC2)CC1=O)[C@@H]1CCc2c(F)ccc(-c3ccco3)c2C1 | 60 |  | 1.1 |  |  | response, % of control [11]: 54%; response, % of control [12]: 62%; response, % of control [13]: 57%; response, % of control [14]: 60%
CCCN(CCC)[C@H]1CCc2cccc(S(=O)(=O)C(F)(F)F)c2C1 |  |  | 9.5 |  |  | 
CCCN(CCC)[C@@H]1CCc2c(F)ccc(O)c2C1 | 78 | 57 |  | 86% | 61 | 
CCCN(CCC)[C@H]1CCc2c(F)ccc(OS(=O)(=O)C(F)(F)F)c2C1 [listing 1 of 2 here] |  |  | 490 |  |  | 
CCCN(CCC)[C@H]1CCc2c(F)ccc(OS(=O)(=O)C(F)(F)F)c2C1 [listing 2 of 2 here] |  |  | 490 |  |  | 
CCCN(CCC)[C@@H]1CCc2c(F)cccc2C1 | 85 |  |  | 93% and 98% | 81 | response, % of control [15]: 60%; response, % of control [16]: 58%; response, % of control [6]: 78%
CCCN(CCC)[C@@H]1CCc2c(F)ccc(-c3cccs3)c2C1 [listing 1 of 2 here] |  |  | 35 |  |  | 
CCCN(CCC)[C@H]1CCc2c(F)cccc2C1 [listing 2 of 2 here] | 86 | 61 |  | 85% |  | response, % of control [17]: 73%; response, % of control [6]: 86%
CCCN(CCCCN1C(=O)CC2(CCCC2)CC1=O)[C@H]1CCc2c(F)ccc(OS(=O)(=O)C(F)(F)F)c2C1 | 90 | 68 | 177 |  |  | response, % of control [3]: 98%; response, % of control [6]: 65%
CCCN(CCC)[C@@H]1CCc2c(F)ccc(OS(=O)(=O)C(F)(F)F)c2C1 [listing 2 of 2 here] | 91 | 60 |  | 98% | 61 | response, % of control [18]: 52%; response, % of control [10]: 48%
CCCN(CCC)[C@H]1CCc2c(F)ccc(C(C)=O)c2C1 [listing 2 of 2 here] |  |  | 13.6 |  |  | 
CCCN(CCC)[C@H]1CCc2c(F)ccc(-c3cccs3)c2C1 [listing 2 of 2 here] | 96 | 57 |  | 99% | 88 | 
CCCN(CCC)[C@@H]1CCc2c(F)ccc(C(C)=O)c2C1 [listing 1 of 2 here] |  |  | 6.9 |  |  | 
CCCN(CCC)[C@@H]1CCc2c(F)ccc(-c3cccs3)c2C1 [listing 2 of 2 here] | 93 | 60 |  | 98% | 79 | response, % of control [18]: 58%; response, % of control [10]: 61%
CCCN(CCC)[C@@H]1CCc2c(F)ccc(C(C)=O)c2C1 [listing 2 of 2 here] |  | 60 |  | 99% | 61 | response, % of control [10]: 62%; response, % of control [4]: 63%; response, % of control [19]: 63%; response, % of control [20]: 95%
